Measurements taken from ChEMBL document CHEMBL4513216, “Probing the Open Global Health Chemical Diversity Library for Multistage-Active Starting Points for Next-Generation Antimalarials” (ACS Infect Dis, 2020).

Assay: Toxicity liver stage against HepG2, at 10uM
Type: cell-based
Set-up: test concentration 10 uM, cell line HepG2-A16-CD81EGFP
Details: human, HepG2-A16-CD81EGFP cells; read-out: INHIBITION
Method in brief: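 Uninfected HepG2-A16-CD81EGFP cells, 3 × 10^3 per well, 1536-well, plated on prespotted compound at 10 μM final, parasite-free screening media added to match infected plates; puromycin 10 μM positive, DMSO 0.5% negative; run in parallel with 48 h PbLuc assay at 37 °C, 5% CO2; viability by CellTiter-Glo luminescence, normalized to controls.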

Cc1cc(C(=O)NCc2cccn2C)nn1C
cytotoxicity at 10 µM: 1.21%

C/C(NC(=O)c1ccccn1)=C1\C(=O)C[C@@H]2[C@H]1C2(C)C
cytotoxicity at 10 µM: 7.66%

COc1cccc2ccn(CC(=O)NCCC(C)C)c12
cytotoxicity at 10 µM: -43.3%

Cc1cc(C)nc(NC(=O)NCCCSc2nncn2C)n1
cytotoxicity at 10 µM: 1.74%

O=c1[nH]c2c(-c3ccccn3)nsc2c(=O)n1C1CCCCC1
cytotoxicity at 10 µM: -11.5%

Cc1n[nH]c2c1C(c1ccc3c(c1)OCO3)SCC(=O)N2 (centres undefined)
cytotoxicity at 10 µM: 3.46%

Cc1nn(S(=O)(=O)c2ccc(Cl)cc2)c(C)c1C
cytotoxicity at 10 µM: 15.1%

COCCN(Cc1ccoc1)C(=O)c1c(F)cccc1Cl
cytotoxicity at 10 µM: -0.11%

Cc1oc(-c2nc(C#N)c(N(C)C)o2)cc1S(=O)(=O)N1CCCC1
cytotoxicity at 10 µM: -8.87%

Cc1noc([C@@H]2CC[C@@H]3[C@@H](CCN3S(=O)(=O)C3CC3)O2)n1
cytotoxicity at 10 µM: -11.6%

CCO[C@@H]1CC[C@H]2[C@H]1OCCN2C(=O)C1CCOCC1
cytotoxicity at 10 µM: -19.8%

Cc1ccnc(NC(=O)CCc2cnn(C)c2C)c1
cytotoxicity at 10 µM: 0.107%

CCS(=O)(=O)Nc1cnn(Cc2cccc(F)c2)c1
cytotoxicity at 10 µM: -1%

CCn1c(SCC(=O)O)nnc1C(C)NC(=O)c1ccc(Cl)cc1 (centres undefined)
cytotoxicity at 10 µM: 3.52%

CCOC(=O)C1CCN(c2cc(C(=O)N3CCCCC3)nc(C)n2)CC1
cytotoxicity at 10 µM: -4.17%

O=C(O)c1ccnc2c(Br)cccc12
cytotoxicity at 10 µM: 8.02%

O=C(O)[C@H]1CN(Cc2ccccc2)C[C@@H]1C(=O)c1ccccc1
cytotoxicity at 10 µM: 5.76%

CCCn1ncc(C(=O)NC(C)c2c(C)nn(CC)c2C)c1C (centres undefined)
cytotoxicity at 10 µM: 9.91%

CNc1cnc(CC2COCCN(Cc3ccccc3)C2)cn1 (centres undefined)
cytotoxicity at 10 µM: 10.9%

O=S(=O)(c1ccccc1)N1CCOCC(Cc2cccnc2)C1 (centres undefined)
cytotoxicity at 10 µM: 0.812%

Cc1cc(C(=O)N2CCC(O)(Cn3c(C)cc4ccncc43)CC2)on1
cytotoxicity at 10 µM: 9.55%

Cc1cc(C)n(CC(=O)N2CCCC2c2cc3cccnc3[nH]2)n1 (centres undefined)
cytotoxicity at 10 µM: 3.94%

COc1ccccc1C(=O)N1C[C@@H]2CCCCN(CC(N)=O)[C@@H]2C1
cytotoxicity at 10 µM: -4.43%

COc1ccc(CC2CN(C(=O)c3coc(C)n3)CCO2)cc1 (centres undefined)
cytotoxicity at 10 µM: 3.8%

Cc1nccnc1CCC1COCCN1C(=O)CCc1c(C)noc1C (centres undefined)
cytotoxicity at 10 µM: 5.7%

NCc1cnn(-c2ccccc2C(=O)N2CCCC(C(N)=O)C2)c1 (centres undefined)
cytotoxicity at 10 µM: 1.2%

CC(C)NC(=O)NCc1nnc2n1C(C(=O)N(C)C)CC2 (centres undefined)
cytotoxicity at 10 µM: 5.45%

O=c1[nH]c2ncccc2n1C1CCCC1
cytotoxicity at 10 µM: 10.6%

O=C(COc1ccccc1Br)N1CCOc2ccncc21
cytotoxicity at 10 µM: 5.13%

O=c1[nH]c(=O)n(CC(O)c2ccc(F)cc2F)cc1Cl (centres undefined)
cytotoxicity at 10 µM: 2.64%

Cc1cc(NC(=O)N2CCC[C@@H]2CO)nn1-c1cccc(Cl)c1
cytotoxicity at 10 µM: -1.08%

CC(=O)NC1CCCN(C(=O)CCc2cccnc2)C1 (centres undefined)
cytotoxicity at 10 µM: 19.8%

N#Cc1cc(S(N)(=O)=O)ccc1N1CCc2c(Cl)cccc2C1
cytotoxicity at 10 µM: 14.7%

COc1ccccc1CC1CCCN(C(=O)c2cn[nH]c2C)C1 (centres undefined)
cytotoxicity at 10 µM: 7.61%

O=C(CNC(=O)C1CC1)Nc1c(F)cccc1Oc1ccccc1
cytotoxicity at 10 µM: 0.99%

CN(C)C(CNC(=O)c1ccnc(-n2cncn2)c1)c1ccccc1 (centres undefined)
cytotoxicity at 10 µM: -130%

CC(=O)N1CCC(NC(=O)CN2CCCc3c(F)ccc(C)c32)CC1
cytotoxicity at 10 µM: -7.68%

Cc1ccccc1OCCCC(=O)NCc1ccnc(O)c1
cytotoxicity at 10 µM: 5.65%

OCCN(Cc1cccnc1)c1cnc2ccccc2n1
cytotoxicity at 10 µM: 1.06%

CCCn1nnnc1CSc1nccn1Cc1ccccn1
cytotoxicity at 10 µM: 6.24%

CN(CCCNC(=O)Nc1ccc(C#N)cc1)CC(F)(F)F
cytotoxicity at 10 µM: -3%

Cc1cc(I)cnc1NC(=O)C(C)(C)C
cytotoxicity at 10 µM: 4.44%

CCOCCOC(C)C(=O)Nc1ccc2ccn(CCN(C)C)c2c1 (centres undefined)
cytotoxicity at 10 µM: 10.1%

CC(C)(C)Oc1ccc(C(=O)N2CCOCC2c2ncon2)cc1 (centres undefined)
cytotoxicity at 10 µM: -0.968%

NC(=O)CN(CC1CCOC1)C1CC1 (centres undefined)
cytotoxicity at 10 µM: -14%

Cn1ccc2c(C(=O)NCCCS(C)(=O)=O)cccc21
cytotoxicity at 10 µM: -0.915%

O=C(c1ccco1)N(CC(F)(F)F)C1CCCOC1 (centres undefined)
cytotoxicity at 10 µM: -19.5%

CCOC(C)c1nc(CN2CCN(Cc3cccnc3)CC2)cs1 (centres undefined)
cytotoxicity at 10 µM: 3.59%

O=C(CN1CCCCC1Cn1cccn1)NC1CCOCC1 (centres undefined)
cytotoxicity at 10 µM: 4.08%

Cc1noc(C)c1CNC(=O)N1CCC(NS(C)(=O)=O)CC1
cytotoxicity at 10 µM: -9.41%

COc1ccc(F)cc1C[S+]([O-])CC(=O)NCc1ccccc1C (centres undefined)
cytotoxicity at 10 µM: -0.907%

CS(=O)(=O)c1cccc(C(=O)NCC2Cc3ccccc3O2)c1 (centres undefined)
cytotoxicity at 10 µM: -1.26%

CN1CCC(NC(=O)CC2CN(Cc3ccccc3)CCO2)CC1 (centres undefined)
cytotoxicity at 10 µM: -22.2%

Cc1cccc(-c2nc(CN3CCn4c(nnc4C4CC4)C3)no2)c1
cytotoxicity at 10 µM: 3.33%

N#Cc1nccnc1NC1CCN(c2c(F)cccc2F)C1 (centres undefined)
cytotoxicity at 10 µM: 5.2%

CCc1noc(CC)c1CNC(=O)Nc1cccc(C(=O)N(C)C)c1
cytotoxicity at 10 µM: 16.4%

Cc1cc(F)ccc1NCC(=O)NCC(F)(F)F
cytotoxicity at 10 µM: -2.56%

COc1ccc(C(N)=O)cc1NCc1noc(-c2ccsc2)n1
cytotoxicity at 10 µM: 3.33%

COc1cc(F)c(C(C)NC(=O)c2cccnc2C)cc1OC (centres undefined)
cytotoxicity at 10 µM: 38%

O=C(c1ccc(N2CCCC2)nn1)N1CCCc2cc(F)c(F)cc21
cytotoxicity at 10 µM: -16.3%

CSCCN(C)Cc1ccc(F)cc1C#N
cytotoxicity at 10 µM: 4.81%

COc1ccnc(N2CCN(Cc3nc(-c4ccoc4)no3)CC2)c1
cytotoxicity at 10 µM: -10.9%

CC(C)COCC(NC(=O)Cc1ccn[nH]1)c1ccco1 (centres undefined)
cytotoxicity at 10 µM: -1.53%

CN(CCC#N)C(=O)Cc1csc(-c2ncccn2)n1
cytotoxicity at 10 µM: -0.343%

CC1CN(C(=O)NCCn2ccnc2)CCO1 (centres undefined)
cytotoxicity at 10 µM: -49.5%

Cc1nc(C2CCCN2C(=O)CCCOc2ccccc2C)no1 (centres undefined)
cytotoxicity at 10 µM: -2.21%

CC(C)c1nc(CN(C)C2CCN(CC(F)(F)F)C2)no1 (centres undefined)
cytotoxicity at 10 µM: -15.8%

Cc1ncccc1NC(=O)C1=NOC2(CCN(Cc3nccs3)C2)C1 (centres undefined)
cytotoxicity at 10 µM: 2.11%

COc1ccc(-c2cn[nH]c2)cc1CNC1CCCC1
cytotoxicity at 10 µM: -45.3%

COc1cccc(N2CCN(C(=O)C(C)Oc3ccccc3)CC2=O)c1 (centres undefined)
cytotoxicity at 10 µM: -4.73%

CC(C)CC(C)NCc1cccnc1N1CCN(c2ccccn2)CC1 (centres undefined)
cytotoxicity at 10 µM: 0.997%

CCc1nnc(CN(CC)C(=O)C2CC(=O)N(C3CC3)C2)o1 (centres undefined)
cytotoxicity at 10 µM: -0.143%

Cc1cc(C(=O)N2CCCC(c3ccc(C(=O)O)cc3)C2)c(C)o1 (centres undefined)
cytotoxicity at 10 µM: 11.8%

CCCn1nccc1S(=O)(=O)N1CCC2(CCCN(C(C)C)C2=O)C1 (centres undefined)
cytotoxicity at 10 µM: 5.96%

O=C(O)[C@@H]1CN(C2CCCCC2)C[C@H]1C1CC1
cytotoxicity at 10 µM: -140%

CC(C)Nc1cc(N2CCN(Cc3ccccc3)C(CCO)C2)ncn1 (centres undefined)
cytotoxicity at 10 µM: 7.9%

CN1CCCN(C(=O)c2cnc(Cc3c(Cl)cccc3Cl)nc2O)CC1
cytotoxicity at 10 µM: -0.862%

O=C1O[C@@H]2CN(Cc3ccsc3)C[C@@H]2N1Cc1ccccn1
cytotoxicity at 10 µM: 9.77%

COCCS(=O)(=O)c1ncc(CN(C)C)n1Cc1ccccc1
cytotoxicity at 10 µM: 3.19%

O=C1CCCCCN1CCc1nc(-c2cccnn2)no1
cytotoxicity at 10 µM: -1.75%

Cc1csc(CN2CC[C@@](O)(C3CCOCC3)[C@H](C)C2)n1
cytotoxicity at 10 µM: 4.48%

CCC(C)N(Cc1sccc1C)C(=O)c1cnc[nH]1 (centres undefined)
cytotoxicity at 10 µM: 5.55%

CCn1cc(C2=CCN(CCCOc3ccccc3)CC2)cn1
cytotoxicity at 10 µM: -9.98%

CCC(CO)N(Cc1ccco1)C(=O)c1cccnc1NC (centres undefined)
cytotoxicity at 10 µM: 1.64%

CC(C)n1ccnc1CN1CCOC(CCc2ccccc2)C1 (centres undefined)
cytotoxicity at 10 µM: -132%

CCNc1cc(N2CCN(C(=O)c3ccc(OC)cc3)CC2)nc(C)n1
cytotoxicity at 10 µM: -3.45%

C=C(C)COc1cccc(C(=O)NCCCc2nnn[nH]2)c1
cytotoxicity at 10 µM: -0.531%

Cc1nc2ncnn2c2ccn(-c3cccnc3O)c(=O)c12
cytotoxicity at 10 µM: 15.9%

CCCc1nc(CNC(=O)Cc2csc(C)n2)cs1
cytotoxicity at 10 µM: -10.6%

COc1ccccc1OC1CN(C(=O)Cc2c(C)nc(C)[nH]c2=O)C1
cytotoxicity at 10 µM: -2.9%

Cc1noc(C)c1CCC(=O)N1CCN(CCn2cncn2)CC1
cytotoxicity at 10 µM: 5.03%

Cc1ncsc1CCC(=O)NCc1cc2n(n1)CCN(C(=O)N(C)C)C2
cytotoxicity at 10 µM: 15.3%

O=C(NCCNc1ncccn1)C1CCN(C(=O)NC2CC2)CC1
cytotoxicity at 10 µM: -14.5%

Cc1cnn(C2CCCN(C(=O)CCCn3ccnc3C)C2)c1 (centres undefined)
cytotoxicity at 10 µM: -18.3%

CCc1ccc(C(=O)N2CCC(c3nncn3CC)CC2)s1
cytotoxicity at 10 µM: -15.4%

Cc1nn(C)c(N2CCOCC2)c1CNC1CCC(O)CC1 (centres undefined)
cytotoxicity at 10 µM: -13.2%

Cc1cc(CN2CCN(CC(O)c3ccc(Cl)cc3)CC2)no1 (centres undefined)
cytotoxicity at 10 µM: -7.06%

N#Cc1ccc(OCC(O)CN2CCc3cncnc3C2)cc1 (centres undefined)
cytotoxicity at 10 µM: -8.61%

N#CCc1cccc(C(=O)N2CCN(CC(O)c3ccccc3)CC2)c1 (centres undefined)
cytotoxicity at 10 µM: -10.7%

Cc1nn(C)cc1C(=O)N1CCCC(n2cncn2)C1 (centres undefined)
cytotoxicity at 10 µM: -3.27%

Cc1cc(C)n(CC2CN(CCOc3ccccc3F)CCO2)n1 (centres undefined)
cytotoxicity at 10 µM: -6.73%

Cc1cnn(CC2CCCCN2C(=O)CC(F)(F)F)c1 (centres undefined)
cytotoxicity at 10 µM: -11.5%

CC(=O)Nc1nc(C(=O)NCc2ccnc(N3CCCC3)c2)cs1
cytotoxicity at 10 µM: -1.94%

c1csc(-c2noc(CN3CCCCC3Cn3cccn3)n2)c1 (centres undefined)
cytotoxicity at 10 µM: -15.4%

CC(NC(=O)Nc1ccc(N2CCCC2)nc1)c1nncn1C (centres undefined)
cytotoxicity at 10 µM: -12.6%

Cc1n[nH]c(C)c1NC(=O)CN1CCCC1c1c(C)nn(C)c1C (centres undefined)
cytotoxicity at 10 µM: -19.2%

CC(C)c1csc(C2CCCN(C(=O)Cn3ccccc3=O)C2)n1 (centres undefined)
cytotoxicity at 10 µM: -14.4%

CS(=O)(=O)NCCCN1CCCC1c1ccccc1 (centres undefined)
cytotoxicity at 10 µM: -13.4%

Cc1cnn(CC2CCCN2C(=O)c2cc3ccccc3[nH]c2=O)c1 (centres undefined)
cytotoxicity at 10 µM: 2.38%

CCn1ncc2c1C(COCC1CC1)N(C(=O)c1ccncn1)CC2 (centres undefined)
cytotoxicity at 10 µM: -147%

CCn1cc2c(n1)CN(Cc1ccoc1)CC2COCC1CC1 (centres undefined)
cytotoxicity at 10 µM: -23.3%

CC(C)NC(=O)c1ccc2c(c1)C1(CCN(C)CC1)C(=O)N2
cytotoxicity at 10 µM: -0.201%

CSc1ccccc1C(=O)N1C[C@@H]2CC[C@H]1CN(C(=O)C1CCC1)C2
cytotoxicity at 10 µM: -6.75%

OC12CCC(CC1)N(Cc1ccc(F)cc1)C2CN1CCOCC1 (centres undefined)
cytotoxicity at 10 µM: 5.29%
